Measured values as given in ChEMBL document CHEMBL3826940, “Amphipathicity Determines Different Cytotoxic Mechanisms of Lysine- or Arginine-Rich Cationic Hydrophobic Peptides in Cancer Cells” (J Med Chem, 2016).

Test system: HeLa
Test: Membranolytic activity in human HeLa cells expressing GFP after 5 mins by fluorescence leakage assay
Type: functional, cell-based
How it was run: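 GFP-expressing HeLa cells (1 × 10^4/well, grown 24 h) were treated with peptides at various concentrations in PBS for 5 min. Supernatant was collected after centrifugation at 1000g and its fluorescence read at 485/535 nm. 1% Triton X-100 defined 100% leakage, and LC50 was calculated from three independent experiments.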

Row | Molecule | LC50 [µM]
1 | H-HGGKLLKLLKLKKLLKL-NH2 | 38.8
2 | H-HGGRLLRLLRRLLRLLR-NH2 | 3.9
3 | H-HGGKLLKLLKKLLKLLK-NH2 | 3.6
4 | CC(C)C[C@H](NC(=O)[C@H](CCCNC(=N)N)NC(=O)[C@H](CC(C)C)NC(=O)[C@H](CC(C)C)NC(=O)[C@H](CCCNC(=N)N)NC(=O)[C@H](CCCNC(=N)N)NC(=O)[C@H](CC(C)C)NC(=O)[C@H](CCCNC(=N)N)NC(=O)[C@H](CC(C)C)NC(=O)[C@H](CC(C)C)NC(=O)[C@H](CCCNC(=N)N)NC(=O)[C@H](CC(C)C)NC(=O)[C@H](CC(C)C)NC(=O)[C@H](CCCNC(=N)N)NC(=O)CNC(=O)CNC(=O)[C@@H](N)Cc1cnc[nH]1)C(N)=O | 25.9
